In brackets after ≈: the same amount, converted by molar mass.
Assays:
[1] = AUC in rat at 20 mg/kg, po; assay type: ADME, organism-based; design: dose 20 mg/kg, route oral; settings: plasma
Method in brief: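 Female CD rats were dosed orally at 20 mg/kg, with a separate 5 mg/kg IV arm. Exposure (AUC) was taken from the plasma profile after the oral dose.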

[2] = Apparent permeability from apical to basal side of human Caco2 cells; assay type: ADME, cell-based; settings: Caco-2
[3] = Apparent permeability from basal to apical side of human Caco2 cells; assay type: ADME, cell-based; settings: Caco-2
[4] = Aqueous solubility of the compound; assay type: physicochemical
[5] = Clearance in rat at 5 mg/kg, iv; assay type: ADME, organism-based; design: dose 5 mg/kg, route intravenous; settings: in vivo
Method in brief: (§1)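 Female CD rats received 5 mg/kg IV (20 mg/kg PO arm). Female CD1 mice received 5 mg/kg IV (10 mg/kg PO arm). Male and female beagles and male cynomolgus monkeys each received 1 mg/kg IV (2 mg/kg PO arm). Clearance and half-life were derived from plasma concentration–time profiles after the IV dose.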

[6] = Volume of distribution at steady state in rat at 5 mg/kg, iv; assay type: ADME, organism-based; design: dose 5 mg/kg, route intravenous; settings: in vivo, read-out: Vdss
Method in brief: (§2)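 Rat PK used a 5 mg/kg intravenous dose and a 20 mg/kg oral dose.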

[7] = Intrinsic clearance in human liver microsomes; assay type: ADME, Microsome; settings: read-out: CLH
[8] = Solubility of the compound at pH 7; assay type: physicochemical; settings: buffer
[9] = Intrinsic clearance in rat liver microsomes; assay type: ADME, Microsome; settings: read-out: CLH
[10] = Oral bioavailability in rat at 20 mg/kg; assay type: ADME, organism-based; settings: in vivo; method in brief: as §2
[11] = Oral bioavailability in rat at 10 mg/kg; assay type: ADME, organism-based; settings: in vivo
Method in brief: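 Rat PK used a 5 mg/kg intravenous dose and a 10 mg/kg oral dose.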

[12] = AUC in rat at 10 mg/kg, po; assay type: ADME, organism-based; design: dose 10 mg/kg, route oral; settings: plasma
[13] = tested on: Plasma; test: Plasma concentration in nu/nu mouse xenografted with human A2780 cells at 100 mg/kg, po; assay type: ADME, organism-based; design: dose 100 mg/kg, route oral; settings: in vivo
Method in brief: (§3)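 A2780 tumor-bearing mice were given oral doses (3, 10, 60 and 100 mg/kg were examined). Tumor AKT Ser473 phosphorylation and plasma exposure were measured, with the 10 h time point sampled.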

[14] = Lipophilicity, log D at pH 7.4; assay type: physicochemical; settings: buffer
[15] = Drug uptake in tumor in nu/nu mouse xenografted with human A2780 cells at 100 mg/kg, po; assay type: ADME, organism-based, Neoplasm; design: dose 100 mg/kg, route oral; settings: in vivo, read-out: Drug uptake
Method in brief: (§4)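 A2780 tumor-bearing mice received a single oral dose. Tumors and plasma were sampled at 10 h. Tumor pAKT Ser473 was assessed for target modulation, and compound concentrations were measured in plasma and tumor.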

[16] = Half life in CD1 mouse at 5 mg/kg, iv; assay type: ADME, organism-based; design: dose 5 mg/kg, route intravenous; settings: in vivo; method in brief: as §1
[17] = tested on: Plasma; test: Plasma concentration in nu/nu mouse xenografted with human A2780 cells at 60 mg/kg, po; assay type: ADME, organism-based; design: dose 60 mg/kg, route oral; settings: in vivo; method in brief: as §3
[18] = Clearance in CD1 mouse at 5 mg/kg, iv; assay type: ADME, organism-based; design: dose 5 mg/kg, route intravenous; settings: in vivo; method in brief: as §1
[19] = Volume of distribution at steady state in cynomolgus monkey at 1 mg/kg, iv; assay type: ADME, organism-based, Macaca fascicularis; design: dose 1 mg/kg, route intravenous; settings: in vivo, read-out: Vdss
Method in brief: (§5)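 Male cynomolgus monkeys were dosed at 1 mg/kg IV and 2 mg/kg PO.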

[20] = Half life in cynomolgus monkey at 1 mg/kg, iv; assay type: ADME, organism-based, Macaca fascicularis; design: dose 1 mg/kg, route intravenous; settings: in vivo; method in brief: as §1
[21] = Clearance in CD rat at 5 mg/kg, iv; assay type: ADME, organism-based; design: dose 5 mg/kg, route intravenous; settings: in vivo; method in brief: as §1
[22] = Oral bioavailability in cynomolgus monkey at 2 mg/kg; assay type: ADME, organism-based, Macaca fascicularis; settings: in vivo; method in brief: as §5
[23] = Clearance in cynomolgus monkey at 1 mg/kg, iv; assay type: ADME, organism-based, Macaca fascicularis; design: dose 1 mg/kg, route intravenous; settings: in vivo; method in brief: as §1
[24] = Oral bioavailability in beagle dog at 2 mg/kg; assay type: ADME, organism-based, Canis lupus familiaris; settings: in vivo
Method in brief: (§6)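 Male and female beagle dogs were dosed at 1 mg/kg IV and 2 mg/kg PO.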

[25] = Half life in CD rat at 5 mg/kg, iv; assay type: ADME, organism-based; design: dose 5 mg/kg, route intravenous; settings: in vivo; method in brief: as §1
[26] = Clearance in beagle dog at 1 mg/kg, iv; assay type: ADME, organism-based, Canis lupus familiaris; design: dose 1 mg/kg, route intravenous; settings: in vivo; method in brief: as §1
[27] = Volume of distribution at steady state in CD rat at 5 mg/kg, iv; assay type: ADME, organism-based; design: dose 5 mg/kg, route intravenous; settings: in vivo, read-out: Vdss
Method in brief: (§7)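 Female CD rats were dosed at 5 mg/kg IV and 20 mg/kg PO.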

[28] = Volume of distribution at steady state in beagle dog at 1 mg/kg, iv; assay type: ADME, organism-based, Canis lupus familiaris; design: dose 1 mg/kg, route intravenous; settings: in vivo, read-out: Vdss; method in brief: as §6
[29] = Oral bioavailability in CD1 mouse at 10 mg/kg; assay type: ADME, organism-based; settings: in vivo
Method in brief: (§8)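 Female CD1 mice were dosed at 5 mg/kg IV and 10 mg/kg PO.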

[30] = Half life in beagle dog at 1 mg/kg, iv; assay type: ADME, organism-based, Canis lupus familiaris; design: dose 1 mg/kg, route intravenous; settings: in vivo; method in brief: as §1
[31] = Drug uptake in tumor in nu/nu mouse xenografted with human A2780 cells at 60 mg/kg, po; assay type: ADME, organism-based, Neoplasm; design: dose 60 mg/kg, route oral; settings: in vivo, read-out: Drug uptake; method in brief: as §4
[32] = Volume of distribution at steady state in CD1 mouse at 5 mg/kg, iv; assay type: ADME, organism-based; design: dose 5 mg/kg, route intravenous; settings: in vivo, read-out: Vdss; method in brief: as §8
[33] = Dissociation constant, pKa of the compound; assay type: physicochemical
[34] = Oral bioavailability in CD rat at 20 mg/kg; assay type: ADME, organism-based; settings: in vivo; method in brief: as §7

## Nc1ncc(-c2cc(Nc3cnc4ccccc4c3)nc(N3CCOCC3)n2)cn1
[1]
  AUC: 7 µM·h

## Nc1cc(C(F)(F)F)c(-c2cc(Nc3cnc4ccccc4c3)nc(N3CCOCC3)n2)cn1
[1]
  AUC: 114 µM·h
[2]
  Papp A→B: 1.56 ×10⁻⁶ cm/s
[3]
  Papp B→A: 2.15 ×10⁻⁶ cm/s
[4]
  solubility: 0.3 µg/mL (≈ 0.642 µM)
[5]
  clearance: 8 mL/min/kg
[6]
  Vd: 2.6 L/kg

## Nc1ncc(-c2cc(Nc3cnc4ccccc4c3)nc(N3CCOCC3)n2)c(C(F)(F)F)n1
[1]
  AUC: 26 µM·h
[5]
  clearance: 11 mL/min/kg
[6]
  Vd: 2.8 L/kg

## Nc1ncc(-c2cc(N3CCOCC3)nc(N3CCOCC3)n2)cn1
[7]
  microsomal CLint: ≤ 9 µL/min/mg
[8]
  solubility: 25 µM (≈ 8.58 µg/mL)
[9]
  microsomal CLint: ≤ 9 µL/min/mg

## Nc1cc(Cl)c(-c2cc(N3CCOCC3)nc(N3CCOCC3)n2)cn1
[1]
  AUC: 29 µM·h
[7]
  microsomal CLint: ≤ 9 µL/min/mg
[8]
  solubility: 45 µM (≈ 17 µg/mL)
[10]
  bioavailability: 69%
[9]
  microsomal CLint: ≤ 9 µL/min/mg
[5]
  clearance: 22 mL/min/kg
[6]
  Vd: 1.11 L/kg

## N#Cc1cc(N)ncc1-c1cc(N2CCOCC2)nc(N2CCOCC2)n1
[1]
  AUC: 86 µM·h
[7]
  microsomal CLint: ≤ 9 µL/min/mg
[8]
  solubility: 11 µM (≈ 4.04 µg/mL)
[10]
  bioavailability: 98%
[9]
  microsomal CLint: ≤ 9 µL/min/mg
[5]
  clearance: 11 mL/min/kg
[6]
  Vd: 1.6 L/kg

## Nc1ncc(-c2cc(N3CCOCC3)nc(N3CCOCC3)n2)c(N)n1
[11]
  bioavailability: 68%
[7]
  microsomal CLint: ≤ 9 µL/min/mg
[12]
  AUC: 64 µM·h
[8]
  solubility: 8 µM (≈ 2.87 µg/mL)
[9]
  microsomal CLint: ≤ 9 µL/min/mg
[5]
  clearance: 9 mL/min/kg
[6]
  Vd: 4.5 L/kg

## Nc1ncc(-c2cc(N3CCOCC3)nc(N3CCOCC3)n2)c(=O)[nH]1
[1]
  AUC: 24 µM·h
[7]
  microsomal CLint: ≤ 9 µL/min/mg
[8]
  solubility: 22 µM (≈ 7.91 µg/mL)
[10]
  bioavailability: 56%
[9]
  microsomal CLint: ≤ 9 µL/min/mg
[5]
  clearance: 24 mL/min/kg
[6]
  Vd: 2.8 L/kg

## Nc1ncc(-c2cc(N3CCOCC3)nc(N3CCOCC3)n2)c(C(F)(F)F)n1
[1]
  AUC: 62 µM·h
[7]
  microsomal CLint: ≤ 9 µL/min/mg
[8]
  solubility: 61 µM (≈ 25.1 µg/mL)
[10]
  bioavailability: 83%
[9]
  microsomal CLint: ≤ 9 µL/min/mg
[5]
  clearance: 11 mL/min/kg
[6]
  Vd: 2.1 L/kg

## Nc1cc(C(F)(F)F)c(-c2cc(N3CCOCC3)nc(N3CCOCC3)n2)cn1 [BUPARLISIB]
[1]
  AUC: 178 µM·h
[13]
  concentration: 2000 nM
[14]
  logD: 2.9
[15]
  concentration: 2000 nM
[16]
  half-life: 1.6 h
[7]
  microsomal CLint: ≤ 9 µL/min/mg
[17]
  concentration: 2000 nM
[18]
  clearance: 11 mL/min/kg
[19]
  Vd: 3.1 L/kg
[8]
  solubility: 132 µM (≈ 54.2 µg/mL)
[20]
  half-life: 3.6 h
[21]
  clearance: 3 mL/min/kg
[22]
  bioavailability: 44%
[23]
  clearance: 13 mL/min/kg
[24]
  bioavailability: > 100%
[10]
  bioavailability: 50%
[25]
  half-life: 11 h
[26]
  clearance: 7.3 mL/min/kg
[9]
  microsomal CLint: ≤ 9 µL/min/mg
[27]
  Vd: 3.1 L/kg
[28]
  Vd: 3.1 L/kg
[29]
  bioavailability: 71%
[30]
  half-life: 6.6 h
[31]
  concentration: 2000 nM
[32]
  Vd: 1.4 L/kg
[33]
  pKa: 5.1
[5]
  clearance: 3 mL/min/kg
[6]
  Vd: 3.1 L/kg
[34]
  bioavailability: 50%

From ChEMBL document CHEMBL2016472, “Identification of NVP-BKM120 as a Potent, Selective, Orally Bioavailable Class I PI3 Kinase Inhibitor for Treating Cancer” (ACS Med Chem Lett, 2011)
